Measured values as given in publication PMC8044591 (International Journal for Parasitology: Drugs and Drug …, 2021).
Like-named read-outs stand apart in the source and are kept apart here. Marks after values point to notes of the source that are not given here.

How the values were obtained:
Ostertagia spp. = experiment: FECR by genus from coprocultures, naturally parasitized calves; format: in vivo
Haemonchus spp. = experiment: FECR by genus from coprocultures, naturally parasitized calves; format: in vivo
Procedure, shortened: (§1)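 Male Aberdeen Angus calves, 9–11 months, naturally infected, ≥100 EPG on day −1, were ranked by EPG and randomised to groups of 15 per farm. Dosing was oral 2.5 mg/kg or SC 0.2 or 3.75 mg/kg. Rectal faeces on day −1 and day 15 were read by modified McMaster (10 EPG sensitivity). Coprocultures used 10 g faeces; ~100 Baermann L3 were identified per sample. Genus efficacy used group mean EPG […] that genus's L3 proportion.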

Oesophagostomum spp. = experiment: as above; format: in vivo
Procedure, shortened: as §1

[1] = tested on: GI nematodes resistant to IVM and RBZ; experiment: Faecal egg count reduction test; format: in vivo; conditions: for EPG Counts Day 15: arithmetic mean, n = 15
Procedure, shortened: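 Naturally infected male Aberdeen Angus calves, 9–11 months, ≥100 EPG on day −1; 15 per group, allocated by EPG ranking. Herds were levamisole-treated beforehand, then grazed ≥2 months on-farm. Dosing was oral 2.5 mg/kg or SC 0.2 or 3.75 mg/kg. Rectal faeces on day −1 and day 15 were read by modified McMaster (10 EPG). FECR (%) = 100(1 − T2/T1), using arithmetic group mean EPG; 95% CI by the Coles method.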

Cooperia spp. = experiment: FECR by genus from coprocultures, naturally parasitized calves; format: in vivo
Procedure, shortened: as §1

Oesophagostomum = conditions: sheep, cited from earlier work; for reduction of Oesophagostomum: 2009
[2] = liver metabolism, sheep compared to cattle, ref Ballent et al., 2016; cited from earlier work
[3] = Plasma pharmacokinetics after oral administration of MNP to parasitized calves; format: in vivo
Procedure, shortened: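 Eight calves on Farm 1 received a single oral 2.5 mg/kg dose. Jugular heparinised blood was drawn pre-dose, at 2–10 h and days 1–9; plasma was stored at −20 °C. Acetonitrile extraction, N2 evaporation, then C18 HPLC-UV at 230 nm (acetonitrile:methanol:water 60:8:32, 0.8 mL/min) quantified parent and sulphone metabolite. Calibration 4–400 ng/mL; LOQ 4 ng/mL. Non-compartmental analysis: observed Cmax, trapezoidal AUC extrapolated to infinity, moment-based MRT; mean ± SD.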

[4] = Adverse events in treated cattle; format: in vivo; conditions: cattle treated with MNP oral 2.5 mg/kg
[5] = sheep, ref Lifschitz et al., 2014; cited from earlier work

CC[C@H](C)[C@H]1O[C@]2(CC[C@@H]1C)C[C@@H]1C[C@@H](C/C=C(\C)[C@@H](O[C@H]3C[C@H](OC)[C@@H](O[C@H]4C[C@H](OC)[C@@H](O)[C@H](C)O4)[C@H](C)O3)[C@@H](C)/C=C/C=C3\CO[C@@H]4[C@H](O)C(C)=C[C@@H](C(=O)O1)[C@]34O)O2 [IVM, ivermectin]
FECR Day 15 (Ostertagia spp.; Farm 1): 100% | FECR Day 15 (Ostertagia spp.; Farm 2): 100% | FECR Day 15 (Ostertagia spp.; Farm 3): 100% | FECR Day 15 (Haemonchus spp.; Farm 1): 19% | FECR Day 15 (Haemonchus spp.; Farm 2): 100% | FECR Day 15 (Haemonchus spp.; Farm 3): 0% | FECR Day 15 (Oesophagostomum spp.; Farm 1): 100% | FECR Day 15 (Oesophagostomum spp.; Farm 2): 100% | FECR Day 15 (Oesophagostomum spp.; Farm 3): 100% | EPG Counts Day 15 ([1]; Farm 1, 15 days post-treatment): 269^b (0–1060) EPG | EPG Counts Day 15 ([1]; Farm 2, 15 days post-treatment): 111^b (0–320) EPG | EPG Counts Day 15 ([1]; Farm 3, 15 days post-treatment): 362^b (20–1520) EPG | FECR Day 15 (Cooperia spp.; Farm 1): 80% | FECR Day 15 (Cooperia spp.; Farm 2): 56% | FECR Day 15 (Cooperia spp.; Farm 3): 43%

C[C@](C#N)(COc1cc(C#N)ccc1C(F)(F)F)NC(=O)c1ccc(SC(F)(F)F)cc1 [MNP, monepantel]
FECR Day 15 (Ostertagia spp.; Farm 1): 100% | FECR Day 15 (Ostertagia spp.; Farm 2): 100% | FECR Day 15 (Ostertagia spp.; Farm 3): 99% | efficacy (FECR) across farms (Ostertagia spp.; Farms 1-3 together): 100% | reduction of Oesophagostomum (Oesophagostomum; ref Bustamante et al.): 61.9% | efficacy against Oesophagostomum (Oesophagostomum; ref Hosking et al. (2009)): below 90% | reduction of Oesophagostomum (Oesophagostomum; ref Sager et al.): 88% | rate of MNP conversion into MNPSO2 [2]: five-fold higher in sheep compared to cattle | time post-administration up to which analyte was measured/recovered in plasma ([3]; MNP oral 2.5 mg/kg, calves, LOQ 4 ng/mL): up to 120 h | AUC ([3]; bovine, plasma, po, 2.5 mg/kg): 1710 ± 651 ng·h/mL | AUC(0-inf) ([3]; bovine, plasma, po, 2.5 mg/kg): 2170 ± 783 ng·h/mL | Cmax ([3]; bovine, plasma, po, 2.5 mg/kg): 21.5 ± 4.62 ng/mL | MRT ([3]; bovine, plasma, po, 2.5 mg/kg): 112 ± 40.8 h | Tmax ([3]; bovine, plasma, po, 2.5 mg/kg): 8 ± 1.51 h | half-life ([3]; bovine, plasma, po, 2.5 mg/kg): 81 ± 31 h | adverse events [4]: no adverse events were observed | FECR Day 15 (Haemonchus spp.; Farm 1): 100% | FECR Day 15 (Haemonchus spp.; Farm 2): 100% | FECR Day 15 (Haemonchus spp.; Farm 3): 100% | efficacy (FECR) across farms (Haemonchus spp.; Farms 1-3 together): 100% | FECR Day 15 (Oesophagostomum spp.; Farm 1): 74% | FECR Day 15 (Oesophagostomum spp.; Farm 2): 22% | FECR Day 15 (Oesophagostomum spp.; Farm 3): 64% | EPG Counts Day 15 ([1]; Farm 1, 15 days post-treatment): 5.6a (0–20) EPG | EPG Counts Day 15 ([1]; Farm 2, 15 days post-treatment): 8a (0–20) EPG | EPG Counts Day 15 ([1]; Farm 3, 15 days post-treatment): 7a (0–20) EPG | overall efficacy (FECR) across farms ([1]; Farms 1, 2 and 3 together, day 15): 96–99% | concentration of MNP in the large intestine mucosa [5]: 225 ng/g | concentration of MNP in the small intestine mucosa, duodenum [5]: 762 ng/g | concentration of MNP in the small intestine mucosa, ileum [5]: 562 ng/g | FECR Day 15 (Cooperia spp.; Farm 1): 100% | FECR Day 15 (Cooperia spp.; Farm 2): 100% | FECR Day 15 (Cooperia spp.; Farm 3): 100% | efficacy (FECR) across farms (Cooperia spp.; Farms 1-3 together): 100%

CCC[S+]([O-])c1ccc2[nH]c(NC(=O)OC)nc2c1 (centres unmarked) [RBZ, ricobendazole]
FECR Day 15 (Ostertagia spp.; Farm 2): 100% | FECR Day 15 (Ostertagia spp.; Farm 3): 0% | efficacy (FECR) on Farms 1 and 3 (Ostertagia spp.; Farms 1 and 3, stated jointly with Cooperia spp.): below 90% | FECR Day 15 (Haemonchus spp.; Farm 1): 99% | FECR Day 15 (Haemonchus spp.; Farm 2): 95% | FECR Day 15 (Haemonchus spp.; Farm 3): 98% | FECR Day 15 (Oesophagostomum spp.; Farm 1): 100% | FECR Day 15 (Oesophagostomum spp.; Farm 2): 100% | FECR Day 15 (Oesophagostomum spp.; Farm 3): 100% | EPG Counts Day 15 ([1]; Farm 1, 15 days post-treatment): 31^a (0–120) EPG | 95% lower confidence interval of FECR ([1]; Farm 1, day 15): less than 90% | EPG Counts Day 15 ([1]; Farm 2, 15 days post-treatment): 3^a (0–20) EPG | EPG Counts Day 15 ([1]; Farm 3, 15 days post-treatment): 115^b (0–320) EPG | FECR Day 15 (Cooperia spp.; Farm 1): 86% | FECR Day 15 (Cooperia spp.; Farm 2): 99% | FECR Day 15 (Cooperia spp.; Farm 3): 54%
